Compounds with a hit are over-represented: about 11% of the library has one in this group of screens.
Diaph act CS: compounds boosting diaphorase resazurin reduction – biochemical, uHTS, resorufin fluorescence, counter-screen for diaphorase-coupled primary assays, primary screen; 190,000 compounds, 0.005% hits; AID 1229, 2008; Diaphorase/resazurin coupled assay, 16 min; hits give high values; 1 = vehicle wells, 0 = NADH-free wells; activation factor at 20 µM;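 active = diaphorase activity raised at least twofold by the compound at 20 µM; inactive = activation factor below 2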
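Test system: Clostridium kluyveri diaphorase, purified enzyme; input: enzyme 0.07 U/mL final; buffer or medium: 50 mM HEPES pH 7.4 with 4.542 mM MgCl2, 0.005% Tween 20; also added: 0.114 mM NADH and 0.1 mM resazurin, final amounts; schedule: 16 min enzyme reaction, ambient temperature; technique: fluorescence of resorufin, 544 nm excitation, 590 nm emission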
G6PDH counter: L. mesenteroides G6PDH inhibitors, counter-screen for G6PDH-coupled screening assays, biochemical, Leuconostoc mesenteroides enzyme. glucose-6-phosphate dehydrogenase [Leuconostoc mesenteroides]. Purified L. mesenteroides G6PDH, diaphorase/resazurin coupled fluorescence, 45 min. inhibition, % at 5 µM. 200,000 compounds, 0.12% hits. AID 1020, 2008
L major viab: Leishmania major promastigote growth inhibition, primary screen; Leishmania major promastigotes, resazurin fluorescence viability; inhibition, % at 10 µM; 200,000 compounds, 9% hits;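 note: promastigotes grown with compound for 44 hours at 28 °C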
Diaphorase inh: diaphorase inhibitors and chemical oxidizers, primary screen, counter-screen for diaphorase-coupled primary assays, biochemical, uHTS, resorufin fluorescence | AID 1217, 2008 | diaphorase resazurin-to-resorufin fluorescence, NADH, 16 min; bacterial (C. kluyveri) enzyme, not human | inhibition, % at 20 µM | 190,000 compounds, 0.69% hits;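 active = primary screen inhibition at 20 µM above a set limit, cut at about 50% in these data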;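 note: plate controls were DMSO with full reaction for no effect and wells lacking NADH for full effect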
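Test system: bacterial diaphorase enzyme (C. kluyveri); Quantity: 0.14 U/mL diaphorase, enzyme working solution; Times: reaction incubation of 16 min at room temperature; Measured by: fluorescence of resorufin formed from resazurin, Ex 544/Em 590 nm; Benchmarks: positive control minus NADH, DMSO neutral control.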
WT yeast gro inh: growth inhibition of WT strain, primary screen, mitochondrial fusion inhibitor project, WT and mutant strains, chemical genetic. mitochondrial fusion phenotypic screen. inhibition, % at 10 µM. 190,000 compounds, 2.1% hits. AID 1362, 2008; in the data active = inhibition above about 58%; tested in S. cerevisiae
L major 1uM: Leishmania major promastigote growth inhibition, confirmation, 1 µM repeat of primary hits; shares compounds with L major viab; L. major promastigote growth, resazurin fluorescence, 48 h; inhibition, % at 1 µM; 1,100 compounds, 13% hits; AID 1258, 2008;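 active = inhibition above about 50% in both repeat tests, limit read from the data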
Numbers without * were called inactive; x = not tested or not shown. Cut-off read from the data, not from the text of the source, unless noted: active = inhibition above about 50%; inactive = the rest.

SMILES | Diaph act CS | G6PDH counter | L major viab | Diaphorase inh | WT yeast gro inh | L major 1uM
Cc1noc(C)c1S(=O)(=O)NC1CCN(Cc2ccccc2)CC1 | 0.9 | -1 | 0 | 7 | 4 | x
CC(CNC(=O)C(=O)NC(C)CCc1ccccc1)Cc1ccccc1 (centres undefined) | 0.9 | 3 | -1 | 8 | -14 | x
N#C/C(=C\c1cccn1-c1ccccc1)C(=O)NC1CCCCC1 | 1 | 2 | 4 | 3 | 32 | x
NCCCCCc1nnc(SCc2cccc(Cl)c2)o1 | 0.9 | -1 | 98* | 8 | 1 | -6
Cc1onc(-c2ccccc2Cl)c1C(=O)Nc1ccccc1 | 0.9 | 1 | -3 | 5 | -14 | x
Cc1cc(C)cc(OCC(=O)Nc2ccc3c(c2)C(=O)c2ccccc2C3=O)c1 | 1 | -23 | -6 | 5 | -5 | x
CCOC(=O)c1nc2cc3n(c(C)c-2c1C)C(C)C(C)=C3C (centres undefined) | 1 | -48 | 67* | 4 | -1 | -12
O=S(=O)(NCc1ccccc1Cl)c1cccs1 | 0.8 | 3 | -1 | 20 | -9 | x
COc1ccc(S(=O)(=O)Nc2ccc(O)c3ccccc23)cc1 | 0.9 | 31 | 100* | 8 | 52 | 97*
O=S(=O)(CCSc1nc2ccccc2s1)c1nc2ccccc2s1 | 0.9 | 0 | 100* | 13 | 35 | 54*
CC1=CC2(O)OCCN(CCO)C2=CC1=O (centres undefined) | 0.9 | 37 | 99* | 12 | -10 | -10
COc1ccc(N2C3=[N+](CC2(C)O)c2ccccc2CC3)cc1 (centres undefined) | 0.8 | 13 | 90* | 24 | 0 | 39
CCOc1ccc(N(CC(=O)NC2CCCC2)C(=O)CSc2nnc(COc3ccccc3)o2)cc1 | 0.9 | 5 | 11 | 6 | 17 | x
O=C(N/N=C/c1ccc(N2CCOCC2)s1)c1ccccc1Cl | 0.9 | 6 | -7 | 12 | x | x
COc1ccc(Cc2nc(C(=O)Nc3ccccc3)cs2)cc1 | 0.9 | -1 | -5 | 11 | x | x
CC12COC3(P(=O)(c4ccccc4)c4ccccc4)CC1CCC23CP(=O)(c1ccccc1)c1ccccc1 (centres undefined) | 1 | 2 | 62* | 0 | -2 | -7
O=S(=O)(c1ccc(-c2csc(-c3cccnc3)n2)cc1)N1CCCCC1 | 0.9 | 2 | 78* | 7 | 22 | 39
CCOC(=O)c1cc(-c2ccc(OC)cc2)nc2c1c(C)nn2CCC#N | 1 | -6 | 6 | -1 | 0 | x
COC(=O)c1sccc1NC(=S)N1C(C)CCCC1C (centres undefined) | 1 | 3 | 30 | 1 | 0 | x
O=C1NC(=O)c2cc(NC(=O)C3CCCCC3)ccc21 | 0.8 | 4 | -7 | 16 | 14 | x
CCCCOc1ccc(C(O)(CCC)CCN2CCOCC2)cc1 (centres undefined) | 0.9 | -2 | 3 | 8 | -4 | x
Cc1sc2ncnc(SCC(=O)NNC(=O)COc3cccc4ccccc34)c2c1C | 1 | 5 | -12 | -3 | -5 | x
c1ccc(N2CCN(c3ccccc3)C2c2cccs2)cc1 | 1 | 0 | 94* | 4 | 2 | -6
COC(=O)c1cc2ccsc2n1Cc1nc(-c2ccc(OC)cc2)oc1C | 0.8 | -29 | 100* | 22 | 35 | 93*
COc1ccc(C(=O)NNC(=O)Cc2ccc(-c3ccccc3)cc2)cc1OC | 1.1 | -2 | 17 | -6 | -15 | x
SMILES | Diaph act CS | G6PDH counter | L major viab | Diaphorase inh | WT yeast gro inh | L major 1uM
O=S1(=O)N=C(Nc2ccc(O)c(CN3CCCCC3)c2)c2ccccc21 | 1.1 | 4 | 55* | -7 | 14 | -2
Cc1ccc(CSc2sc(C(=O)c3ccccc3)c(N)c2C#N)cc1 | 0.8 | 0 | 0 | 17 | 14 | x
O=[N+]([O-])c1ccc(COc2ccc(Br)cc2CN2CCOCC2)cc1 | 0.7 | -1 | 4 | 26 | -7 | x
CCCN(Cc1cc2ccc(C)cc2[nH]c1=O)S(=O)(=O)c1ccccc1 | 0.9 | 7 | 64* | 12 | -16 | -12
CCOC(=O)N1CCN(C(=O)c2ccc3c(c2)sc2nc(-c4ccccc4)cn23)CC1 | 0.8 | 5 | 58* | 24 | 26 | 2
Cc1ccc(-c2nnn(CCC(=O)NC3CCCC3)n2)cc1 | 1.1 | -3 | 0 | -5 | -7 | x
Cc1noc2ncnc(Sc3ccc(Br)cc3)c12 | 0.9 | 1 | 67* | 11 | 58 | 32
Cc1ccccc1NC(=O)c1ccc(CN2CCc3ccccc3C2)cc1 | 0.8 | -35 | 45 | 21 | 3 | x
Cc1ccc(-n2nc(-c3cccs3)cc2C(=O)NCC2CCCO2)c(C)c1 (centres undefined) | 0.8 | 17 | 92* | 19 | 15 | -4
Cc1cc(NC(=O)COC(=O)c2ccccc2[N+](=O)[O-])no1 | 0.9 | 10 | -2 | 10 | -4 | x
CC[n+]1c(/C=C/C=C/N(C(C)=O)c2ccccc2)sc2cc(OC)ccc21 | 1 | -9 | 88* | -3 | 25 | 29
Cc1ccc(C2=CSC3=NNC4(CCCCC4)NN23)cc1 | 0.9 | -2 | 55* | 5 | 20 | -12
COc1ccc(C(=O)/C=C/c2ccccc2)c(OC)c1 | 0.8 | 5 | 66* | 19 | 5 | 10
COC(=O)c1ccc(NC(=O)C(OC)c2ccccc2)cc1 (centres undefined) | 1 | 9 | -3 | 0 | -16 | x
Cc1ccc2nc(/C(C#N)=C\c3ccc(N4CCCCC4)c([N+](=O)[O-])c3)[nH]c2c1 | 0.9 | 7 | 97* | 10 | 11 | 4
Cc1ccccc1N1C(=O)c2cccc([N+](=O)[O-])c2C1=O | 0.9 | 2 | -7 | 14 | -5 | x
N#Cc1ccc(-c2csc(NC3=NCCCCC3)n2)cc1 | 0.8 | -4 | 87* | 22 | -5 | -5
N=C(N)CCCOc1ccccc1-c1ccccc1 | 0.9 | 8 | 53* | 12 | 8 | -11
C=CCn1c(Cc2csc(N)n2)nnc1SCC(=O)Nc1ccccc1C(F)(F)F | 0.9 | -6 | -6 | 10 | -1 | x
CC(/C=N/NC(=O)c1cc(-c2ccncc2)nc2ccccc12)=C\c1ccco1 | 0.9 | -38 | 89* | 6 | -6 | 19
CC(=O)c1c(-c2ccc(C)cc2)nc2c3ccccc3ccn12 | 0.8 | 4 | 59* | 18 | 8 | 43
O=C(O)c1ccc2c3c(ncnc13)-c1ccccc1C2=O | 0.6 | 19 | 98* | 37 | -11 | 0
O=[N+]([O-])c1ccccc1S(=O)(=O)Oc1ccc(C(=S)N2CCOCC2)cc1 | 0.9 | -9 | 81* | 9 | -19 | -22
